Measurements published in ChEMBL document CHEMBL2062435, “Synthesis and in vitro antibacterial activity of gemifloxacin derivatives containing a substituted benzyloxime moiety” (2012).

Legend:
Format in all cases: functional
Staphylococcus aureus [1] = assay: Antimicrobial activity against Staphylococcus aureus ATCC […] after 18-24 hrs by two-fold serial dilution method
Procedure, shortened: (§1)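 Agar-medium twofold serial dilution against Gram-positive and Gram-negative strains; MIC taken as the lowest compound concentration giving complete inhibition of bacterial growth after incubation at 35 °C for 18-24 h.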

Staphylococcus aureus [2] = assay: Antimicrobial activity against extended spectrum beta-lactamases-producing methicillin-resistant Staphylococcus aureus 10-11 after 18-24 hrs by two-fold serial dilution method
Procedure, shortened: (§2)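 Agar twofold serial dilution MIC against clinical isolates. MIC was taken as the lowest concentration giving complete inhibition of bacterial growth after incubation at 35 °C for 18-24 h.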

Staphylococcus aureus [3] = assay: Antimicrobial activity against extended spectrum beta-lactamases-producing methicillin-sensitive Staphylococcus aureus 10-13 after 18-24 hrs by two-fold serial dilution method; procedure, shortened: as §1
Staphylococcus aureus [4] = assay: Antimicrobial activity against extended spectrum beta-lactamases-producing methicillin-sensitive Staphylococcus aureus 10-14 after 18-24 hrs by two-fold serial dilution method; procedure, shortened: as §1
[5] = test system: Staphylococcus epidermidis; assay: Antimicrobial activity against extended spectrum beta-lactamases-producing methicillin-resistant Staphylococcus epidermidis 10-10 after 18-24 hrs by two-fold serial dilution method; procedure, shortened: as §2
[6] = test system: Staphylococcus epidermidis; assay: Antimicrobial activity against extended spectrum beta-lactamases-producing methicillin-sensitive Staphylococcus epidermidis 10-11 after 18-24 hrs by two-fold serial dilution method; procedure, shortened: as §1
[7] = test system: Staphylococcus epidermidis; assay: Antimicrobial activity against extended spectrum beta-lactamases-producing methicillin-sensitive Staphylococcus epidermidis 10-13 after 18-24 hrs by two-fold serial dilution method; procedure, shortened: as §1
[8] = test system: Staphylococcus epidermidis; assay: Antimicrobial activity against extended spectrum beta-lactamases-producing methicillin-sensitive Staphylococcus epidermidis 10-15 after 18-24 hrs by two-fold serial dilution method; procedure, shortened: as §1
Enterococcus faecalis [9] = assay: Antimicrobial activity against Enterococcus faecalis 10-7 after 18-24 hrs by two-fold serial dilution method; procedure, shortened: as §1
Streptococcus pneumoniae [10] = assay: Antimicrobial activity against extended spectrum beta-lactamases-producing Streptococcus pneumoniae 10-1 after 18-24 hrs by two-fold serial dilution method; procedure, shortened: as §1
Streptococcus pneumoniae [11] = assay: Antimicrobial activity against extended spectrum beta-lactamases-producing Streptococcus pneumoniae 10-4 after 18-24 hrs by two-fold serial dilution method; procedure, shortened: as §1
Escherichia coli [12] = assay: Antimicrobial activity against Escherichia coli ATCC 25922 after 18-24 hrs by two-fold serial dilution method; procedure, shortened: as §1
Escherichia coli [13] = assay: Antimicrobial activity against Escherichia coli 10-2 after 18-24 hrs by two-fold serial dilution method; procedure, shortened: as §1
Escherichia coli [14] = assay: Antimicrobial activity against extended spectrum beta-lactamases-producing Escherichia coli 10-2 after 18-24 hrs by two-fold serial dilution method; procedure, shortened: as §1
Escherichia coli [15] = assay: Antimicrobial activity against extended spectrum beta-lactamases-producing Escherichia coli 10-4 after 18-24 hrs by two-fold serial dilution method; procedure, shortened: as §1
Klebsiella pneumoniae [16] = assay: Antimicrobial activity against extended spectrum beta-lactamases-producing Klebsiella pneumoniae 10-1 after 18-24 hrs by two-fold serial dilution method; procedure, shortened: as §1
Klebsiella pneumoniae [17] = assay: Antimicrobial activity against Klebsiella pneumoniae 10-2 after 18-24 hrs by two-fold serial dilution method; procedure, shortened: as §1
Klebsiella pneumoniae [18] = assay: Antimicrobial activity against extended spectrum beta-lactamases-producing Klebsiella pneumoniae 10-2 after 18-24 hrs by two-fold serial dilution method; procedure, shortened: as §1
Klebsiella pneumoniae [19] = assay: Antimicrobial activity against Klebsiella pneumoniae 10-3 after 18-24 hrs by two-fold serial dilution method; procedure, shortened: as §1
Klebsiella pneumoniae [20] = assay: Antimicrobial activity against extended spectrum beta-lactamases-producing Klebsiella pneumoniae 10-3 after 18-24 hrs by two-fold serial dilution method; procedure, shortened: as §1
Klebsiella pneumoniae [21] = assay: Antimicrobial activity against Klebsiella pneumoniae 10-4 after 18-24 hrs by two-fold serial dilution method; procedure, shortened: as §1
Pseudomonas aeruginosa [22] = assay: Antimicrobial activity against extended spectrum beta-lactamases-producing Pseudomonas aeruginosa 10-9 after 18-24 hrs by two-fold serial dilution method; procedure, shortened: as §1
Pseudomonas aeruginosa [23] = assay: Antimicrobial activity against extended spectrum beta-lactamases-producing Pseudomonas aeruginosa 10-20 after 18-24 hrs by two-fold serial dilution method; procedure, shortened: as §1
Staphylococcus aureus [24] = assay: Antimicrobial activity against methicillin-resistant Staphylococcus aureus clinical isolate after 18-24 hrs by two-fold serial dilution method; procedure, shortened: as §2
[25] = test system: Staphylococcus epidermidis; assay: Antimicrobial activity against methicillin-resistant Staphylococcus epidermidis clinical isolate after 18-24 hrs by two-fold serial dilution method
Staphylococcus aureus [26] = assay: Ratio of levofloxacin MIC to compound MIC for Staphylococcus aureus ATCC […] after 18-24 hrs by two-fold serial dilution method
Staphylococcus aureus [27] = assay: Ratio of levofloxacin MIC to compound MIC for extended spectrum beta-lactamases-producing methicillin-sensitive Staphylococcus aureus 10-13 after 18-24 hrs by two-fold serial dilution method
Procedure, shortened: (§3)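 MICs were determined by the standard twofold serial dilution method on agar media against the test strains, with levofloxacin run as a reference. MIC is the lowest concentration giving complete inhibition of bacterial growth after 18–24 h incubation at 35 °C. The ratio is levofloxacin MIC divided by test-compound MIC.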

Staphylococcus aureus [28] = assay: Ratio of levofloxacin MIC to compound MIC for extended spectrum beta-lactamases-producing methicillin-sensitive Staphylococcus aureus 10-14 after 18-24 hrs by two-fold serial dilution method; procedure, shortened: as §3
[29] = test system: Staphylococcus epidermidis; assay: Ratio of levofloxacin MIC to compound MIC for extended spectrum beta-lactamases-producing methicillin-sensitive Staphylococcus epidermidis 10-11 after 18-24 hrs by two-fold serial dilution method; procedure, shortened: as §3
Enterococcus faecalis [30] = assay: Ratio of levofloxacin MIC to compound MIC for Enterococcus faecalis 10-7 after 18-24 hrs by two-fold serial dilution method
Enterococcus faecium [31] = assay: Ratio of levofloxacin MIC to compound MIC for Enterococcus faecium 10-9 after 18-24 hrs by two-fold serial dilution method
Streptococcus pneumoniae [32] = assay: Ratio of levofloxacin MIC to compound MIC for extended spectrum beta-lactamases-producing Streptococcus pneumoniae 10-1 after 18-24 hrs by two-fold serial dilution method
Streptococcus pneumoniae [33] = assay: Ratio of levofloxacin MIC to compound MIC for extended spectrum beta-lactamases-producing Streptococcus pneumoniae 10-4 after 18-24 hrs by two-fold serial dilution method; procedure, shortened: as §3
Staphylococcus aureus [34] = assay: Ratio of gemifloxacin MIC to compound MIC for Staphylococcus aureus ATCC […] after 18-24 hrs by two-fold serial dilution method
Staphylococcus aureus [35] = assay: Ratio of gemifloxacin MIC to compound MIC for extended spectrum beta-lactamases-producing methicillin-sensitive Staphylococcus aureus 10-14 after 18-24 hrs by two-fold serial dilution method
[36] = test system: Staphylococcus epidermidis; assay: Ratio of gemifloxacin MIC to compound MIC for extended spectrum beta-lactamases-producing methicillin-sensitive Staphylococcus epidermidis 10-13 after 18-24 hrs by two-fold serial dilution method
[37] = test system: Staphylococcus epidermidis; assay: Ratio of gemifloxacin MIC to compound MIC for extended spectrum beta-lactamases-producing methicillin-sensitive Staphylococcus epidermidis 10-15 after 18-24 hrs by two-fold serial dilution method
Enterococcus faecalis [38] = assay: Ratio of gemifloxacin MIC to compound MIC for Enterococcus faecalis 10-7 after 18-24 hrs by two-fold serial dilution method
Enterococcus faecium [39] = assay: Ratio of gemifloxacin MIC to compound MIC for Enterococcus faecium 10-5 after 18-24 hrs by two-fold serial dilution method
Streptococcus pneumoniae [40] = assay: Ratio of gemifloxacin MIC to compound MIC for extended spectrum beta-lactamases-producing Streptococcus pneumoniae 10-1 after 18-24 hrs by two-fold serial dilution method
Streptococcus pneumoniae [41] = assay: Ratio of gemifloxacin MIC to compound MIC for extended spectrum beta-lactamases-producing Streptococcus pneumoniae 10-4 after 18-24 hrs by two-fold serial dilution method

COc1ccc(OC)c(CO/N=C2\CN(c3nc4c(cc3F)c(=O)c(C(=O)O)cn4C3CC3)CC2CN)c1.CS(=O)(=O)O (racemic)
0.015 µg/mL: MIC (Streptococcus pneumoniae [11])
0.25 µg/mL: MIC [5] | MIC [6] | MIC (Enterococcus faecalis [9]) | MIC50 [25]
4 µg/mL: MIC [8] | MIC90 [25]
1 µg/mL: MIC (Staphylococcus aureus [2]) | MIC90 (Staphylococcus aureus [24])
< 0.008 µg/mL: MIC (Staphylococcus aureus [1])
0.5 µg/mL: MIC50 (Staphylococcus aureus [24])
8: Ratio (Staphylococcus aureus [26]) | Ratio (Staphylococcus aureus [27]) | Ratio (Staphylococcus aureus [28]) | Ratio [29] | Ratio (Enterococcus faecalis [30]) | Ratio (Enterococcus faecium [31]) | Ratio (Streptococcus pneumoniae [32]) | Ratio (Streptococcus pneumoniae [33])
> 128 µg/mL: MIC (Escherichia coli [13]) | MIC (Escherichia coli [14]) | MIC (Escherichia coli [15]) | MIC (Klebsiella pneumoniae [16]) | MIC (Klebsiella pneumoniae [17]) | MIC (Klebsiella pneumoniae [18]) | MIC (Klebsiella pneumoniae [19]) | MIC (Klebsiella pneumoniae [20]) | MIC (Klebsiella pneumoniae [21]) | MIC (Pseudomonas aeruginosa [22]) | MIC (Pseudomonas aeruginosa [23])
2: Ratio (Staphylococcus aureus [34]) | Ratio (Staphylococcus aureus [35]) | Ratio [36] | Ratio [37] | Ratio (Enterococcus faecalis [38]) | Ratio (Enterococcus faecium [39]) | Ratio (Streptococcus pneumoniae [40]) | Ratio (Streptococcus pneumoniae [41])
0.03 µg/mL: MIC (Staphylococcus aureus [3]) | MIC (Staphylococcus aureus [4]) | MIC [7]
0.06 µg/mL: MIC (Streptococcus pneumoniae [10]) | MIC (Escherichia coli [12])
